Assay results collected from several papers.
Each line is one published result; the experiments were not run side by side. In brackets after ≈: the same amount, converted by molar mass.

With O=c1cc(-c2ccc(O)cc2)oc2cc(O)cc(O)c12 the inhibition was 100% (Helicobacter pylori; microbial growth, broth dilution; 31.25 µg/mL).
The EC50 of COC(=O)c1cccc(Nc2nccc(NC3CCCCC3)n2)c1 is reported as > 17 µM (BJ; cell growth or viability, ATP luminescence; 72 h).
CN(C)C/C=C/C(=O)Nc1cc2c(Nc3ccc(F)c(Cl)c3)ncnc2cc1O[C@H]1CCOC1 gave a viability of 92.7% (KB-C2; cell growth or viability, ATP luminescence; 6 µM, 12 days, 3D culture).
O=C(N[C@H](CO)[C@H](O)c1ccc([N+](=O)[O-])cc1)C(Cl)Cl has an MIC of 2 µg/mL (≈ 6.19 µM) (Salmonella enterica; microbial growth; 20 h, pH 7).
The EC50 of CN(c1ccnc(Nc2cccc(-c3cccnc3)c2)n1)C1CCCCC1 is reported as > 8 µM (BJ; cell growth or viability, ATP luminescence; 72 h).
With O=C(O)c1ccc(O)cc1 the inhibition was 100% (Helicobacter pylori; microbial growth, broth dilution; 125 µg/mL).
With C[C@H](Nc1ccnc(Nc2cccc(-c3cccnc3)c2)n1)C(=O)O the EC50 was > 9 µM (BJ; cell growth or viability, ATP luminescence; 72 h).
With CO/N=C(\C(=O)N[C@@H]1C(=O)N2C(C(=O)O)=C(CSc3nc(=O)c(=O)[nH]n3C)CS[C@H]12)c1csc(N)n1 the MIC was 0.125 µg/mL (≈ 0.225 µM) (Salmonella enterica; microbial growth; F98, TYPHIMURIUM; 20 h, pH 7.2).
For O=C(Nc1cncc(-c2nc3ccccc3o2)c1)c1ccc(N2CCNCC2)c([N+](=O)[O-])c1, the EC50 was > 20 µM (BJ; cell growth or viability, ATP luminescence).
The MIC of CN(C)[C@@H]1C(O)=C(C(N)=O)C(=O)[C@@]2(O)C(O)=C3C(=O)c4c(O)cccc4[C@@](C)(O)[C@H]3C[C@@H]12 is reported as 1 µg/mL (≈ 2.25 µM) (Salmonella enterica; microbial growth; 20 h, pH 5.5).
O=c1cc(-c2ccc(O)c(O)c2)oc2cc(O)cc(O)c12 gave an inhibition of 89.3% (Helicobacter pylori; microbial growth, broth dilution; 1.95 µg/mL).
For CC1(C)S[C@@H]2[C@H](NC(=O)[C@H](N)c3ccccc3)C(=O)N2[C@H]1C(=O)O, the MIC was 2 µg/mL (≈ 5.72 µM) (Salmonella enterica; microbial growth; F98, TYPHIMURIUM; 20 h, pH 7.2).
CONc1ccnc(Nc2cccc(-c3cccnc3)c2)n1 gave an EC50 of > 12 µM (BJ; cell growth or viability, ATP luminescence; 72 h).
